In ChEMBL document CHEMBL5096201, “Rufomycins or Ilamycins: Naming Clarifications and Definitive Structural Assignments” (J Nat Prod, 2021):
Converted amounts (≈) assume the structure as drawn.

Experiments:
[1] = system: Mycobacterium tuberculosis; assay: Antimycobacterial activity against Mycobacterium tuberculosis incubated for 7 days by microplate alamar blue assay; assay type: functional; details: 168 h, time 7 day
In short: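 Microplate Alamar Blue readout by fluorescence. MIC is the lowest concentration giving a 90% fluorescence reduction relative to untreated bacterial controls.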

[2] = Binding affinity to N-terminal domain of Mycobacterium tuberculosis ClpC1 expressed in Escherichia coli BL21 (DE3) assessed as dissociation constant by surface plasma resonance assay
In short: (§1)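 SPR with ClpC1 N-terminal domain or full-length protein. Association and dissociation rate constants (ka, kd) come from global fitting of double-referenced sensorgrams to a 1:1 Langmuir model. KD is calculated as kd/ka.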

[3] = Binding affinity to in full length Mycobacterium tuberculosis ClpC1 expressed in Escherichia coli BL21 (DE3) assessed as dissociation constant by surface plasma resonance assay; in short: as §1

| Structure (SMILES) | MIC90 [1] | Kd [2] | Kd [3] |
| --- | --- | --- | --- |
| C/C=C/C[C@@H]1NC(=O)[C@H](CC(C)C)N2C(=O)[C@H](C[C@H](C)[C@H]2O)N(C)C(=O)[C@H](C)NC(=O)[C@H](Cc2ccc(O)c([N+](=O)[O-])c2)NC(=O)[C@H](CC(C)C)N(C)C(=O)[C@H](Cc2cn(C(C)(C)[C@H]3CO3)c3ccccc23)NC1=O | 0.021 µM (≈ 0.0219 µg/mL) | 0.032 µM | 0.031 µM |
| C/C=C/C[C@@H]1NC(=O)[C@H](CC(C)C)N2C(=O)[C@H](C[C@H](C)[C@@H]2O)N(C)C(=O)[C@H](C)NC(=O)[C@H](Cc2ccc(O)c([N+](=O)[O-])c2)NC(=O)[C@H](CC(C)C)N(C)C(=O)[C@H](Cc2cn(C(C)(C)[C@H]3CO3)c3ccccc23)NC1=O | 0.012 µM (≈ 0.0125 µg/mL) | 0.029 µM | 0.027 µM |
| C/C=C/C[C@@H]1NC(=O)[C@H](CC(C)C)N2C(=O)[C@H](C[C@@H](C)[C@@H]2O)N(C)C(=O)[C@H](C)NC(=O)[C@H](Cc2ccc(O)c([N+](=O)[O-])c2)NC(=O)[C@H](CC(C)C)N(C)C(=O)[C@H](Cc2cn(C(C)(C)[C@H]3CO3)c3ccccc23)NC1=O | 0.047 µM (≈ 0.049 µg/mL) | 0.186 µM | 0.209 µM |
| C/C=C/C[C@@H]1NC(=O)[C@H](CC(C)C)N2C(=O)[C@H](C[C@@H](C)[C@H]2O)N(C)C(=O)[C@H](C)NC(=O)[C@H](Cc2ccc(O)c([N+](=O)[O-])c2)NC(=O)[C@H](CC(C)C)N(C)C(=O)[C@H](Cc2cn(C(C)(C)[C@H]3CO3)c3ccccc23)NC1=O | 0.046 µM (≈ 0.0479 µg/mL) | 0.183 µM | 0.178 µM |
| NNC(=O)c1ccncc1 [ISONIAZID] | 0.463 µM (≈ 0.0635 µg/mL) | – | – |
| CO[C@H]1/C=C/O[C@@]2(C)Oc3c(C)c(O)c4c(O)c(c(/C=N/N5CCN(C)CC5)c(O)c4c3C2=O)NC(=O)/C(C)=C\C=C\[C@H](C)[C@H](O)[C@@H](C)[C@@H](O)[C@@H](C)[C@H](OC(C)=O)[C@@H]1C [RIFAMPIN] | 0.028 µM (≈ 0.023 µg/mL) | – | – |
